Screens (PubChem BioAssay)
HSP90 refold inh = blocks HSP90-mediated luciferase refolding in reticulocyte lysate; Rabbit reticulocyte lysate, luciferase refolding luminescence, 3 h; inhibition, % at 5.6 µM; 290,000 compounds, 0.91% hits;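 active = inhibition above the screen-wide mean plus 3 SD, computed separately per campaign, cut at about 16% in these data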;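 note: inhibitors lower the luminescence because luciferase stays unfolded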
Lipid droplet = modulators of hepatic lipid droplet formation; AML12 mouse hepatocytes, oleate lipid droplets, BODIPY imaging; inhibition, % at 6.5 µM; AID 1656; 240,000 compounds, 0.4% hits;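 active = lipid droplet intensity inhibited by at least 50%, with more than 500 cells counted; inconclusive = wells with under 300 cells, treated as cytotoxic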
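Assay system: AML12 mouse liver cells | Compound dosing: One dose, 6.5 µM compound | Read-out basis: Droplet intensity reduction, % inhibition | Measured by: Fluorescence imaging, 20x objective, two fields per well | Schedule: Overnight treatment with compound plus oleate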
HSF1 activator = increases HSF-1 driven luciferase reporter signal. NIH3T3-HGL HSF-1 luciferase reporter, MG132, 8 h; 100% = twice DMSO control signal. activation, % at 9 µM. 300,000 compounds, 1.7% hits;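 active = mean replicate activation of at least 50% with a set share of replicates each reaching 50%; inconclusive = only one of those two conditions met; inactive = mean below 50% and too few replicates reaching it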
HSF1 inh = HSF1 inhibition; 300,000 compounds, 0.77% hits; activity change, negative = inhibition, % at 7.5 µM (by protocol); NIH3T3-HGL HSE-luciferase, MG132-induced, luminescence 8 h; hits give low values;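 active = more than half of replicate wells show activity change below -50%, luminescence cut by over half; inconclusive = some wells, but at most half, below -50%; inactive = no replicate well below -50%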;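 note: luciferase reports HSF-1 transcriptional activity via heat shock element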
NS3 helicase inh = inhibitors of Hepatitis C virus NS3 helicase; inhibition, % at 10.9 µM; 290,000 compounds, 0.56% hits; NS3 helicase DNA unwinding, Cy5 molecular beacon fluorescence; AID 1800;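 active = inhibition above the mean of all tested compounds plus 3 SD, set per campaign, cut at about 35% in these data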
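Measured by: Cy5 fluorescence, 0 and 60 min reads / Assay system: NS3 helicase fragment of HCV / Control set: low DMSO, high thioflavine S at 110 µM / Times: 1 h reaction at 25 °C, ATP-initiated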
HSP90 inh confirm = confirmation of HSP90 inhibitors | shares compounds with HSP90 refold inh | rabbit reticulocyte lysate, luciferase refolding luminescence, 3 h | inhibition, % at 5.9 µM | 2,300 compounds, 64% hits | AID 1846; in the data active = inhibition above about 18%
FLuc counter = counter-screen for HSP90 inhibitors: inhibitors of firefly luciferase | purified native firefly luciferase, luminescence | 2,300 compounds, 48% hits | shares compounds with HSP90 refold inh | inhibition, % at 5.9 µM | AID 1847;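 active = inhibition above the mean inhibition of all tested sample wells plus 3 SD, cut at about 10% in these data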
Target sequence (P08659 whole entry, looked up): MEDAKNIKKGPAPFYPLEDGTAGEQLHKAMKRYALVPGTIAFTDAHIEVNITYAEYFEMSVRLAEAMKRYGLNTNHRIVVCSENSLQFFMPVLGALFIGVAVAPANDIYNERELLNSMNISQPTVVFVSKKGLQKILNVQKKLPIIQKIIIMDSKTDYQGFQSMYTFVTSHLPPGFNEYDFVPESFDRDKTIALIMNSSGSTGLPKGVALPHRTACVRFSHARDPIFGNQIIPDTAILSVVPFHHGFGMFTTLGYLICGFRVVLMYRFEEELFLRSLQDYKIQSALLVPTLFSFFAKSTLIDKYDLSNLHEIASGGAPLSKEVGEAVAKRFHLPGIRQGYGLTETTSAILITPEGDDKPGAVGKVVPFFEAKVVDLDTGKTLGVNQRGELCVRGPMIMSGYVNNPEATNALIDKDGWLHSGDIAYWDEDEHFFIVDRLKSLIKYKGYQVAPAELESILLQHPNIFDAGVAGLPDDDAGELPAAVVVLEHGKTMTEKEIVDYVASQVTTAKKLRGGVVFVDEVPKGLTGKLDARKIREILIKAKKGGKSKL
Of the large screens only hits and unclear results are named; the others gave an inactive call (follow-up assays come after a bar, where shown). Hits are enriched below; roughly 3.8% of the tested compounds scored in any of these assays.

O=[N+]([O-])c1ccc2sc(SCc3nc4ccccn4c3Br)nc2c1	none
O=C(Nc1ccc(N2CCOCC2)cc1)C1CCN(S(=O)(=O)c2ccccc2F)CC1	none
COc1ccc(-n2c(C)cc(-c3csc(NC(=O)c4ccc(S(=O)(=O)N(C)C)cc4)n3)c2C)cc1	HSP90 refold inh 20, HSF1 inh -54 | HSP90 inh confirm 39 | FLuc counter inactive
CC12CCC(=O)N1C(C(=O)N1CCN(S(=O)(=O)c3ccc(F)c(F)c3)CC1)CS2 (centres undefined)	none (no result: HSP90 refold inh, Lipid droplet, NS3 helicase inh)
COc1ccc(-c2nc3ccccn3c2Cl)cc1	HSP90 refold inh 24 | HSP90 inh confirm 47 | FLuc counter 30
CS(=O)(=O)c1ccc2nc(NC(=O)C3CC(=O)N(c4ccccc4)C3)sc2c1 (centres undefined)	none
CCOc1ccc(N(CC(=O)NCc2ccco2)C(=O)CCC(=O)Nc2nccs2)cc1	none
O=C(O)CCCNc1cc(N2CCC3(CC2)OCCO3)c2noc3c2c1C(=O)c1ccccc1-3	HSP90 refold inh 31.2, NS3 helicase inh 37.2 (no result: Lipid droplet, HSF1 activator, HSF1 inh) | HSP90 inh confirm 29.6 | FLuc counter 28.8
O=C(NCCc1ccccc1)c1ccccc1Cl	HSP90 refold inh 43 | HSP90 inh confirm 58 | FLuc counter 50
CC(C)(C)c1ccc(C(=O)c2c[nH]c(C(=O)O)c2)cc1	HSP90 refold inh 53 | HSP90 inh confirm 63 | FLuc counter inactive
O=C(Nc1ccc2ccccc2c1)c1ccccc1O	HSP90 refold inh 39 | HSP90 inh confirm 54 | FLuc counter 46
C/C(=C\c1ccc(N)cc1)c1nc2ccccc2[nH]1	none
Cc1onc(-c2cccc(Cl)c2Cl)c1C(=O)O/N=C(\N)c1ccc([N+](=O)[O-])o1	HSP90 refold inh 33.5 | HSP90 inh confirm inactive | FLuc counter inactive
O=C(O)c1cc([N+](=O)[O-])ccc1Nc1ccccc1	none
COc1ccccc1-n1c(=O)c2c3c(sc2n2c(=S)[nH]nc12)CCC3	none
O=C(NCC(c1cccs1)N1CCOCC1)c1cc([N+](=O)[O-])cc([N+](=O)[O-])c1 (centres undefined)	none
O=C1NC(c2ccc(Cl)cc2)Oc2ccccc21 (centres undefined)	none
Cc1cccc(NC(=O)C(=O)NCCCN2CCOCC2)c1	none
c1ccc(-c2nnc(-c3ccccn3)s2)nc1	HSP90 refold inh 35 (no result: HSF1 activator) | HSP90 inh confirm 64 | FLuc counter 44
Cn1nc(-c2ccc(Cl)cc2)nc2c(=O)n(C)c(=O)nc1-2	HSP90 refold inh 95, HSF1 inh -95 (no result: Lipid droplet) | HSP90 inh confirm 97 | FLuc counter 90
CC(C)(C)N=C1NN=C(c2cc3ccccc3o2)CS1	HSP90 refold inh 20 | HSP90 inh confirm 29 | FLuc counter 23
CCn1c(C)nc2cc(-c3nc4n(n3)Cc3ccccc3-4)ccc21	HSP90 refold inh 87.6, HSF1 inh -93.2 (no result: Lipid droplet) | HSP90 inh confirm 96.8 | FLuc counter 92.2
O=C(CC(Nc1ccc(Cl)cc1Cl)C(=O)O)c1ccccc1 (centres undefined)	HSP90 refold inh 24.7, HSF1 inh -89.4 | HSP90 inh confirm 75.8 | FLuc counter 74.0
Cc1ccccc1NC(=O)CC1SC(=O)N(c2ccccc2)C1=O (centres undefined)	none
CCOC(=O)N1CCN(S(=O)(=O)c2cccs2)CC1	none
O=C(CSc1nnc(-c2cccs2)o1)N1CCc2ccccc21	none (no result: Lipid droplet)
CC(=O)c1ccc(NC(=O)c2cnn3ccccc23)cc1	HSP90 refold inh 42, HSF1 inh inconclusive (no result: Lipid droplet) | HSP90 inh confirm 63 | FLuc counter 12
Cc1ccc(C(=O)CCS(=O)(=O)c2ccc(F)cc2)cc1	HSP90 refold inh 38 | HSP90 inh confirm 58 | FLuc counter 79
COC(=O)/C(=C\c1cc(OC)c(OC)c(OC)c1)c1nc2ccccc2[nH]1	none
CC(C)c1nnc(SCC(=O)NC2CCCCC2)n1C	none
CCC(C)[C@H](NC(=O)OC(C)(C)C)C(=O)NCC1CCC(C(=O)N[C@@H](Cc2ccccc2)C(=O)O)CC1 (some centres undefined)	none (no result: Lipid droplet)
Cc1ccc(C(=O)N/C(=C\c2sccc2C)C(=O)NCc2ccco2)cc1	HSP90 refold inh 25 (no result: Lipid droplet) | HSP90 inh confirm inactive | FLuc counter inactive
CCCC1Oc2ccccc2C(=O)N(CC(=O)c2ccc3c(c2)OCCO3)C1=O (centres undefined)	none
O=C(COC(=O)c1ccc(N2CCCC2=O)cc1)c1ccccc1	HSP90 refold inh 18 | HSP90 inh confirm 27 | FLuc counter inactive
O=C(CN1C(=O)c2ccccc2S1(=O)=O)c1ccc2c(c1)OCCO2	HSP90 refold inh 57, HSF1 inh -78 | HSP90 inh confirm 68 | FLuc counter inactive
COC(=O)c1ccc(NC(=O)C(=O)c2cccn2C)cc1	HSP90 refold inh 25.7, HSF1 activator 60.7 | HSP90 inh confirm 58.8 | FLuc counter 42.2
CCOc1ccc(NC(=O)CC2Nc3ccccc3NC2=O)cc1 (centres undefined)	none
Cc1ccc(-c2nc3n(n2)Cc2ccccc2-3)cc1	HSP90 refold inh 21.5 | HSP90 inh confirm 66.9 | FLuc counter 61.1
COc1ccc(/C=N/NC(=O)c2cccc(NC(=O)c3ccccc3Cl)c2)cc1OC	none
CCCNC1=C(N(C(C)=O)c2cccc(F)c2)C(=O)c2ccccc2C1=O	HSP90 refold inh 82.0 | HSP90 inh confirm inactive | FLuc counter inactive
Cc1ccc(C(=O)CSc2cnc3ccccc3n2)cc1C	HSP90 refold inh 37.0 | HSP90 inh confirm 46.9 | FLuc counter 29.1
COc1ccc(/C(C)=N/NS(=O)(=O)c2cc(C)ccc2C)c(OC)c1	none
CCCCn1c(NC(=O)c2ccc(Br)o2)c(S(=O)(=O)c2ccccc2)c2nc3ccccc3nc21	HSP90 refold inh 34 (no result: HSF1 activator, HSF1 inh) | HSP90 inh confirm inactive | FLuc counter inactive
CN1CCN(c2cc(N3CCN(C(=O)c4ccco4)CC3)c3c4c(onc24)-c2ccccc2C3=O)CC1	none
CC(C)C(=O)NNC(=O)CSc1nnnn1C(C)C	none
CNC(=O)COC(=O)c1ccc(OCC(=O)Nc2ccccc2OC)c(OC)c1	none
CN(C)c1ccc(/C=N/NC(=O)c2sccc2-n2cccc2)cc1	none
COc1ccc(NC(=O)CSc2nc3c(c(=O)n2-c2ccccc2OC)SCC3)cc1	none
c1ccc2nc(-c3nc4ccccc4[nH]3)ccc2c1	HSP90 refold inh 26 | HSP90 inh confirm 72 | FLuc counter 62
CN(C)c1nc(-c2cccnc2)nc(-c2ccccc2)c1C#N	none
CCc1ccc(/C=N/NC(=O)c2ccccn2)cc1	HSP90 refold inh 23.0 | HSP90 inh confirm 72.7 | FLuc counter 65.1
CC(=O)NCCN=Cc1sc2ccccc2c1O	HSP90 refold inh 20 (no result: Lipid droplet) | HSP90 inh confirm inactive | FLuc counter inactive
O=C(CC(Nc1ccccc1Cl)C(=O)OCC(=O)c1cccs1)c1ccccc1 (centres undefined)	HSP90 refold inh 31.7, HSF1 inh -58.2 (no result: Lipid droplet) | HSP90 inh confirm 43.3 | FLuc counter 37.8
Cc1[nH]n(C(N)=S)c(=O)c1N=Nc1ccc([N+](=O)[O-])cc1Cl	HSP90 refold inh 18 | HSP90 inh confirm inactive | FLuc counter inactive
